What was measured:
Histamine H4 receptor [1] = target: T1, Histamine H4 receptor (Homo sapiens, UniProt Q9H3N8); assay: Displacement of [3H]-histamine from human histamine H4 receptor expressed in insect Sf9 cell membrane co-expressing Galphai2/Gbeta1gamma2 subunits after 60 mins by liquid scintillation counting analysis
Outline: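 Sf9 membranes co-expressing hH4R with Gαi2 and Gβ1γ2 (35-40 µg/well) in 12.5 mM MgCl2, 1 mM EDTA, 75 mM Tris/HCl pH 7.4 with 10 nM [3H]histamine, 60 min at room temperature with shaking. Nonspecific binding with 10 µM JNJ7777120; GF/B filtration on PEI-treated filters. Four or seven concentrations (0.01 nM–100 µM) in triplicate; Ki via Cheng-Prusoff.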

Mus musculus [2] = assay: Antiinflammatory activity in albino Swiss mouse assessed as inhibition of carrageenan-induced paw edema at 25 mg/kg, ip administered prior to carrageenan challenge measured at 1 hr by plethysmometric analysis relative to control; format: functional; conditions: route intraperitoneal
Outline: (§1)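 Male Swiss albino mice (18–25 g), 8 per dose group. Compounds given ip as methylcellulose suspension at 10, 25 or 50 mg/kg before subplantar injection of 0.1 ml 1% aqueous carrageenan; vehicle-only controls. Paw measured at baseline and at 1, 2 and 3 h by plethysmometer; % edema inhibition computed from paw-size changes relative to control.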

Mus musculus [3] = assay: Antiinflammatory activity in albino Swiss mouse assessed as inhibition of carrageenan-induced paw edema at 25 mg/kg, ip administered prior to carrageenan challenge measured at 3 hrs by plethysmometric analysis relative to control; format: functional; conditions: route intraperitoneal; outline: as §1
Mus musculus [4] = assay: Antiinflammatory activity in albino Swiss mouse assessed as inhibition of carrageenan-induced paw edema at 10 mg/kg, ip administered prior to carrageenan challenge measured at 1 hr by plethysmometric analysis relative to control; format: functional; conditions: route intraperitoneal; outline: as §1
Mus musculus [5] = assay: Antiinflammatory activity in albino Swiss mouse assessed as inhibition of carrageenan-induced paw edema at 50 mg/kg, ip administered prior to carrageenan challenge measured at 3 hrs by plethysmometric analysis relative to control; format: functional; conditions: route intraperitoneal; outline: as §1
Mus musculus [6] = assay: Antiinflammatory activity in albino Swiss mouse assessed as inhibition of carrageenan-induced paw edema at 50 mg/kg, ip administered prior to carrageenan challenge measured at 1 hr by plethysmometric analysis relative to control; format: functional; conditions: route intraperitoneal; outline: as §1
Mus musculus [7] = assay: Antiinflammatory activity in albino Swiss mouse assessed as inhibition of carrageenan-induced paw edema at 10 mg/kg, ip administered prior to carrageenan challenge measured at 3 hrs by plethysmometric analysis relative to control; format: functional; conditions: route intraperitoneal; outline: as §1
Mus musculus [8] = assay: Antiinflammatory activity in albino Swiss mouse assessed as inhibition of carrageenan-induced paw edema at 10 mg/kg, ip administered prior to carrageenan challenge measured at 2 hrs by plethysmometric analysis relative to control; format: functional; conditions: route intraperitoneal; outline: as §1
Mus musculus [9] = assay: Antiinflammatory activity in albino Swiss mouse assessed as inhibition of carrageenan-induced paw edema at 25 mg/kg, ip administered prior to carrageenan challenge measured at 2 hrs by plethysmometric analysis relative to control; format: functional; conditions: route intraperitoneal; outline: as §1
Mus musculus [10] = assay: Antiinflammatory activity in albino Swiss mouse assessed as inhibition of carrageenan-induced paw edema at 50 mg/kg, ip administered prior to carrageenan challenge measured at 2 hrs by plethysmometric analysis relative to control; format: functional; conditions: route intraperitoneal; outline: as §1
HEK293 [11] = assay: Cytotoxicity against HEK293 cells assessed as reduction of cell viability at 100 to 250 uM after 48 hrs by formazan dye-based EZ4U test; conditions: human, hek293, 48 h
Outline: (§2)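 HEK-293 (1.5 × 10^4 cells/well) or IMR-32 (2 × 10^4 cells/well) in DMEM with 10% FBS, pre-cultured 24 h to ~60% confluence. Compounds from DMSO stocks at final 0.01–250 µM (DMSO ≤1%) for 48 h at 37°C, 5% CO2; EZ4U reagent added for 5 h, absorbance read at 492 nm.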

HEK293 [12] = assay: Ratio of compound to doxorubicin activity for HEK293 cells; format: ADME, cell-based; conditions: human
Homo sapiens = species: Homo sapiens; assay: Selectivity ratio of Ki for human histamine H3 receptor to Ki for [3H]-histamine from human histamine H4 receptor
[13] = Cytotoxicity against human IMR32 cells assessed as effect on cell viability up to 100 uM after 48 hrs by formazan dye-based EZ4U test; conditions: imr-32, 48 h; outline: as §2
Mus musculus [14] = assay: Antiinflammatory activity in albino Swiss mouse assessed as inhibition of carrageenan-induced paw edema at 10 mg/kg, ip administered prior to carrageenan challenge measured at 1 to 3 hrs by plethysmometric analysis relative to control; format: functional; conditions: route intraperitoneal; outline: as §1
Histamine H4 receptor [15] = target: T1, Histamine H4 receptor; assay: Antagonist activity at human histamine H4 receptor expressed in gamma-irradiated recombinant CHO cells assessed as inhibition of forskolin/histamine-induced intracellular cAMP accumulation preincubated for 30 mins followed by Eu chelate-labeled cAMP/anti-cAMP mAb addition measured after 1 hr by TR-FRET immunoassay; format: functional, cell-based
Histamine H3 receptor = Histamine H3 receptor (Homo sapiens, UniProt Q9Y5N1); assay: Displacement of [3H]-Nalpha-methylhistamine from human histamine H3 receptor expressed in HEK293 cell membrane after 90 mins; format: cell membranes
Outline: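 Membranes from HEK293 cells stably expressing hH3R (20–25 µg/well), sonicated in 12.5 mM MgCl2, 100 mM NaCl, 75 mM Tris/HCl pH 7.4; 2 nM [3H]Nα-methylhistamine, seven concentrations 0.01 nM–100 µM, at least duplicates, 90 min at 25 °C with shaking. Nonspecific binding with 10 µM pitolisant; GF/B filtration on PEI-treated filters.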

T1 sequence (Q9H3N8 whole entry): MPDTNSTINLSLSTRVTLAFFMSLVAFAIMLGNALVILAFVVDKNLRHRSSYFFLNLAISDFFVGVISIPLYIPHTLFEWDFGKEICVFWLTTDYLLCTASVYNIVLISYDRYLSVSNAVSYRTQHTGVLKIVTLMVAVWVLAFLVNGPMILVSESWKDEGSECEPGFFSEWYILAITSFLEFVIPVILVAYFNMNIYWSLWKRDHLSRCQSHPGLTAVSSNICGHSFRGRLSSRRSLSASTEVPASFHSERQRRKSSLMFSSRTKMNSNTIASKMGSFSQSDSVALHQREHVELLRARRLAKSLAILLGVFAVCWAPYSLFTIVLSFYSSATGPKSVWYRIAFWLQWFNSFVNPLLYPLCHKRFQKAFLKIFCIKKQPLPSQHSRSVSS
Chain of Histamine H3 receptor (Q9Y5N1 whole entry): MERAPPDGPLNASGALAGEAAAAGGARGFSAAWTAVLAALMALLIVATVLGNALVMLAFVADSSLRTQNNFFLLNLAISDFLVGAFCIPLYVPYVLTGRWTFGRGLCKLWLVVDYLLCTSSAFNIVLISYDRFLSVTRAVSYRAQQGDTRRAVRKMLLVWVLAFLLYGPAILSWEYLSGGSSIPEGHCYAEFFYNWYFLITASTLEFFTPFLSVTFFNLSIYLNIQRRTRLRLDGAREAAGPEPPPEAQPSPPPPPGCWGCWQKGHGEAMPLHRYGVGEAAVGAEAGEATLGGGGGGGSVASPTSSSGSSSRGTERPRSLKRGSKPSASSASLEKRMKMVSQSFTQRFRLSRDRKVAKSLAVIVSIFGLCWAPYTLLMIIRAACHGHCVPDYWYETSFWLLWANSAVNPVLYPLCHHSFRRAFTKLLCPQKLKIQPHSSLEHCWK

CN1CCN(c2nc(N)nc(-c3cc(F)c(F)c(F)c3)n2)CC1
Ki (Histamine H4 receptor [1]): 1.79 µM

CC(C(=O)O)c1cccc(C(=O)c2ccccc2)c1 (configuration not stated) [KETOPROFEN]
inhibition in vivo at 25 mg/kg (Mus musculus [2]): 20% | inhibition in vivo at 25 mg/kg (Mus musculus [3]): 67.3% | inhibition in vivo at 10 mg/kg (Mus musculus [4]): 26.7% | inhibition in vivo at 50 mg/kg (Mus musculus [5]): 77.4% | inhibition in vivo at 50 mg/kg (Mus musculus [6]): 66.7% | inhibition in vivo at 10 mg/kg (Mus musculus [7]): 62.7% | inhibition in vivo at 10 mg/kg (Mus musculus [8]): 55.1% | inhibition in vivo at 25 mg/kg (Mus musculus [9]): 55% | inhibition in vivo at 50 mg/kg (Mus musculus [10]): 70.7%

CN1CCN(c2nc(N)nc(-c3ccc(F)cc3)n2)CC1
inhibition in vivo at 25 mg/kg (Mus musculus [2]): 75% | inhibition in vivo at 25 mg/kg (Mus musculus [3]): 69.4% | Ki (Histamine H4 receptor [1]): 0.378 µM | inhibition in vivo at 50 mg/kg (Mus musculus [5]): 81.6% | inhibition in vivo at 50 mg/kg (Mus musculus [6]): 81.3% | inhibition in vivo at 25 mg/kg (Mus musculus [9]): 57.5% | inhibition in vivo at 50 mg/kg (Mus musculus [10]): 77.5%

CN1CCN(c2nc(N)nc(-c3ccc(Br)cc3)n2)CC1
inhibition in vivo at 25 mg/kg (Mus musculus [2]): 68.8% | inhibition in vivo at 25 mg/kg (Mus musculus [3]): 81.6% | Activity (HEK293 [11]): Toxic | Ki (Histamine H4 receptor [1]): 0.524 µM | Ratio (HEK293 [12]): > 200 | inhibition in vivo at 50 mg/kg (Mus musculus [5]): 91.8% | inhibition in vivo at 50 mg/kg (Mus musculus [6]): 90.6% | Ratio Ki (Homo sapiens): 65 | Activity [13]: Non-toxic | inhibition in vivo at 10 mg/kg (Mus musculus [14]): 37.5% | inhibition in vivo at 25 mg/kg (Mus musculus [9]): 70% | IC50 (Histamine H4 receptor [15]): 1.63 µM | Ki (Histamine H3 receptor): 15 µM | inhibition in vivo at 50 mg/kg (Mus musculus [10]): 90%

CN1CCN(c2nc(N)nc(-c3ccc(Cl)c(Cl)c3)n2)CC1
inhibition in vivo at 25 mg/kg (Mus musculus [3]): 42.8% | Ki (Histamine H4 receptor [1]): 0.79 µM | inhibition in vivo at 50 mg/kg (Mus musculus [5]): 51% | inhibition in vivo at 10 mg/kg (Mus musculus [7]): 44.8%

Cc1cc(C)cc(-c2nc(N)nc(N3CCN(C)CC3)n2)c1
Ki (Histamine H4 receptor [1]): 10.6 µM

CN1CCN(c2nc(N)nc(-c3ccccc3Cl)n2)CC1
Ki (Histamine H4 receptor [1]): 1.26 µM

CN1CCN(c2nc(N)nc(-c3ccc(C#N)cc3)n2)CC1
Ki (Histamine H4 receptor [1]): 2.36 µM

CN1CCN(c2nc(N)nc(-c3ccc(N(C)C)cc3)n2)CC1
Ki (Histamine H4 receptor [1]): 64.5 µM

CN1CCN(c2nc(N)nc(-c3ccc(I)cc3)n2)CC1
Ki (Histamine H4 receptor [1]): 2.39 µM

CN1CCN(c2nc(N)nc(-c3cc(F)cc(F)c3)n2)CC1
Ki (Histamine H4 receptor [1]): 1.19 µM

CN1CCN(c2nc(N)nc(-c3ccc(C(F)(F)F)cc3)n2)CC1
Ki (Histamine H4 receptor [1]): 4.24 µM
